Structures are written as SMILES. Like-named read-outs stand apart in the source and are kept apart here.

Assay [1] has as its system UACC903 melanoma cells. The experiment in a line: Live/Dead assay, UACC903 cells. The assay is classed as cell-based, human. Put shortly:
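2 × 10^5 cells incubated with test compound (25 and 50 μM) for 24 h at 37 °C. Cells then stained with 5 μM ethidium homodimer plus 5 μM calcein-AM for 30 min at 37 °C. Imaged by fluorescence microscopy: green esterase-retained calcein marks live cells, red marks membrane-damaged dead cells. Percentage of dead cells quantified from images.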

The subject of assay [2] is UACC903 cells. The experiment in a line: Annexin V and Caspase 3/7 activity assays. The assay is classed as cell-based, human. The note with it: UACC903, 24 h; for cells positive for Annexin V, Caspase 3/7 activity and 7-AAD: concentration not stated at place (25 and 50 μM tested). Put shortly: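 UACC903 cells exposed to test compound at 25 and 50 μM for 24 h. Floating and adherent cells analysed on a Muse cell analyzer using two kits. The Annexin V/7-AAD kit sorts cells into live, early apoptotic (Annexin V+/7-AAD−), late apoptotic (double positive) and necrotic (7-AAD only) quadrants. The caspase-3/7 kit uses NucView, a DEVD-linked DNA dye released by active caspase 3/7, plus 7-AAD as dead-cell marker.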

Assay [3] has as its system 1205Lu and A375M cell lines. Kind of assay: MTT cell viability assay, values stated jointly for 1205Lu and A375M. It is filed as cell-based. To be noted: Homo sapiens, 48 h, read-out: IC50, 1205Lu and A375M stated jointly in text. Put shortly:
(§1)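 Cells kept in DMEM with 10% FBS and penicillin/streptomycin at 37 °C. Seeded at 3,000 cells/well and treated in triplicate with a test compound series (0.5–25 μM for 48 h; 72 h exposure also run for CHL-1/UACC 903). MTT (5 mg/mL stock in PBS) added for 3 h at 37 °C, formazan dissolved in DMSO, absorbance read at 570 nm with 630 nm background subtracted. IC50 from non-linear curve fits.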
Background: Formazan colour is commonly taken as a measure of viable cells.

For assay [4], the system named is CHL-1 and UACC 903 melanoma cells. Kind of assay: MTT cell viability assay, values stated jointly for CHL-1 and UACC 903. The assay is classed as cell-based. To be noted: Homo sapiens, read-out: IC50, CHL-1 and UACC 903 stated jointly in text. Summed up: as §1
Assay [5] concerns MCF10A, the human breast epithelial cell line. The experiment in a line: MTT cell viability assay, normal MCF10A cells. The assay is classed as cell-based. The note with it: 25 μM, 48 h.
The test system of assay [6] is PARP, Bcl-2, Bcl-xL, Survivin in CHL-1 and UACC903 melanoma cells. Kind of assay: Western blot of survival and apoptosis proteins. The assay is classed as cell-based, human. The note with it: CHL-1 and UACC903, 24 h. Summed up:
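CHL-1 and UACC903 cells (2 × 10^6) treated with test compound at set concentrations for 24 h. Whole-cell lysates resolved by SDS-PAGE and transferred to PVDF. Blots probed for PARP, […], survivin and Bcl-xL, with β-actin as loading control, and detected by enhanced chemiluminescence.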

Assay [7] has as its system cancer cell lines (UACC903, MCF-7 and MDA-MB-231). Kind of assay: MTT cell viability at 25 μM, values stated jointly for cancer cell lines. It is filed as cell-based. The note with it: 48 h, read-out: cell viability of cancer cell lines.
Assay [8] has as its system Panc-1, MDA-MB-231, MCF-7 and HCT116 cells. It is filed as cell-based. The note with it: 48 h, read-out: IC50s against all the cell lines tested (Panc-1, MDA-MB-231, MCF-7, HCT116).
In assay [9] the test system is CHL-1 (BRAF wild-type) melanoma cells. The experiment in a line: MTT cell viability assay, CHL-1 melanoma cells. It is filed as cell-based. The note with it: Homo sapiens, CHL-1, 72 h, read-out: Melanoma cells IC50 (μM) CHL-1.
In assay [10] the test system is UACC 903 (BRAF-mutant) melanoma cells. Kind of assay: MTT cell viability assay, UACC 903 melanoma cells. To be noted: Homo sapiens, UACC-903, 72 h, read-out: Melanoma cells IC50 (μM) UACC 903. The assay is classed as cell-based.

Broadly, the viability is the share of living cells, or the viability signal relative to a control. For the molecule `O=C1NC(=S)NC(=O)C1=C/C=C/c1cccs1` [Compound 2b, 5-(3-Thiophen-2-yl-allylidene)-2-thioxo-dihydro-pyrimidine-4,6-dione], in assay [1] (25 μM concentration, cell line not specified at place), the “cell death in Live/Dead assay, human melanoma cells” value is given as 65–70%. Also, in assay [2], the “necrotic death (cells only positive for 7-AAD)” value was “not detected”; the “cells positive for Annexin V, Caspase 3/7 activity and 7-AAD” value is reported as “More than 70%”. Further, the IC50 in assay [3] lay in the range of 10.6 to 14.8 µM. For the same molecule, the IC50 in [4] (48 h) is 6.5 to 8.1 µM. The IC50 in assay [4] (72 h) fell in the range of 3.8 to 4 µM. The “potency towards melanoma cells (UACC903) as compared to normal MCF10A cells” value in [5] is on record as “three-fold more potent”. Further, in assay [6], the “PARP cleavage (Western blot)” value was “induced PARP cleavage”; the “levels of anti-apoptotic proteins Bcl-2, Bcl-xL and Survivin (Western blot)” value was “reduced the levels of anti-apoptotic proteins Bcl-2, Bcl-xL and Survivin in a dose-dependent manner”. For the same molecule, the viability at 25 µM in assay [7] was in the range of 20 to 30%.
Take `O=C1NC(=S)NC(=O)C1=C/C=C/c1cccc2ccccc12` [Compound 2d, 5-(3-Naphthalen-1-yl-allylidene)-2-thioxo-dihydro-pyrimidine-4,6-dione]: in assay [8], the IC50 is 3.6 to 7.9 µM.
As to `O=C1NC(=S)N(c2ccccc2)C(=O)/C1=C/C=C/c1cccs1` [Compound 8b, 1-Phenyl-5-(3-thiophen-2-yl-allylidene)-2-thioxo-dihydro-pyrimidine-4,6-dione], in assay [1] (25 μM, 24 h), the “cell death in Live/Dead assay, UACC903” value is listed as 25%. Moreover, the “necrotic death (cells only positive for 7-AAD)” value in assay [2] is on record as “not detected”. For the same molecule, in assay [2], the “cells positive for Annexin V, Caspase 3/7 activity and 7-AAD” value is listed as “More than 70%”. Further, the IC50 in assay [3] fell in the range of 10.6 to 14.8 µM; in assay [4] (48 h) it was 6.5 to 8.1 µM; in assay [4] (72 h), 3.8 to 4 µM. In addition, the “potency towards melanoma cells (UACC903) as compared to normal MCF10A cells” value in assay [5] is “three-fold more potent”. Moreover, the “PARP cleavage (Western blot)” value in assay [6] is on record as “induced PARP cleavage”. Moreover, the “levels of anti-apoptotic proteins Bcl-2, Bcl-xL and Survivin (Western blot)” value in [6] was “reduced the levels of anti-apoptotic proteins Bcl-2, Bcl-xL and Survivin in a dose-dependent manner”. Moreover, in assay [7], the viability at 25 µM was 20 to 30%.
As to `CCCS(=O)(=O)Nc1ccc(F)c(C(=O)c2c[nH]c3ncc(-c4ccc(Cl)cc4)cc23)c1F` [PLX-4032, vemurafenib], the IC50 was 13.7 ± 1.7 µM in [9] and 3.6 ± 1.1 µM in assay [10].

These data come from PMC5736457 (European journal of medicinal chemistry, 2017).
